Measured values reported in ChEMBL document CHEMBL4304748, “Design, Synthesis, and Biological Evaluation of a New Series of Carvedilol Derivatives That Protect Sensory Hair Cells from Aminoglycoside-Induced Damage by Blocking the Mechanoelectrical Transducer Channel” (J Med Chem, 2019).
Activity calls are given as the source filed them. No cut-off for these calls is given here.

Columns and labels:
Mus musculus [1] = species on record: Mus musculus; assay: Otoprotective activity against gentamicin-induced outer hair cell death in CD-1 mouse cochlea at 20 uM after 48 hrs by TRITC-phalloidin staining-based microscopic analysis relative to control; type: functional
How it was run: (§1)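 Mouse cochlear cultures coincubated for 48 h with 5 μM gentamicin plus compound (5, 10 or 20 μM). OHCs counted in a 300 μm long segment of the mid-basal cochlea. Counts compared with 0.5% DMSO control and with gentamicin + 0.5% DMSO cultures.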

[2] = Cytotoxicity in CD-1 mouse cochlea assessed as induction of cell death in outer hair cell at >=30 uM after 48 hrs by confocal microscopic analysis; type: toxicity, tissue-based
How it was run: (§2)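 Mouse cochlear cultures exposed for 48 h to compound, either alone or with 5 μM gentamicin. Controls received 0.5% DMSO, or 5 μM gentamicin + 0.5% DMSO. Hair cell survival counted in a 300 μm segment of the mid-basal region. Confocal imaging used to assess IHC and OHC stereociliary bundle morphology.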

[3] = Cytotoxicity in CD-1 mouse cochlea assessed as disruption of hair bundle morphology in inner hair cell at 30 uM after 48 hrs by confocal microscopic analysis; type: toxicity, tissue-based; how it was run: as §2
[4] = Toxicity in 3 days post fertilized AB zebrafish larvae assessed as reduction in larvae survival at 30 uM incubated for 48 hrs; design: species or system Danio rerio; conditions: in vivo
How it was run: (§3)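 Zebrafish larvae at 3 dpf treated with compound at 30 or 100 μM for 48 h in three trials. Larvae scored for survival and for circulation, then startled and assayed for movement.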

Danio rerio [5] = species on record: Danio rerio; assay: Otoprotective activity against gentamicin-induced neuromast hair cell death in 4 days post fertilized AB zebrafish larvae assessed as increase in hair cell survival incubated for 6 hrs by inverted microscopic method; type: functional, organism-based
Mus musculus [6] = species on record: Mus musculus; assay: Inhibition of MET channel in CD-1 mouse cochlea outer hair bundles assessed as time constant of inward current decline at 1 uM at holding potential of […] by patch clamp assay
How it was run: (§4)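 MET channels opened by steps from a holding potential of -84 mV, with 1 or 3 μM compound superfused. Currents averaged from 10 repetitions. The current decline was fitted with single exponentials to give time constants, and drug entry rates into hair cells were calculated from these.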

Pseudomonas aeruginosa [7] = assay: Effect on gentamycin-induced antibacterial activity against Pseudomonas aeruginosa at 2.2 uM incubated for 16 to 20 hrs by BacTiter-Glo assay; type: ADME, organism-based; conditions: in vivo
Mus musculus [8] = species on record: Mus musculus; assay: Inhibition of MET channel in CD-1 mouse cochlea outer hair cells assessed as reduction in GTTR uptake at 100 uM preincubated for 5 mins followed by GTTR addition and measured after 24 mins by microscopic method
How it was run: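 Mouse cochlear cultures pre-incubated 5 min with 100 μM compound or 1% DMSO, then 0.2 μM gentamicin Texas Red (GTTR) added. GTTR fluorescence intensity measured in first-row OHCs, with 10 cells analysed from each of three separate experiments (N = 30).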

[9] = Toxicity in 3 days post fertilized AB zebrafish larvae assessed as effect on larval movement at 100 uM incubated for 48 hrs; design: species or system Danio rerio; conditions: in vivo; how it was run: as §3
Pseudomonas aeruginosa [10] = assay: Effect on gentamycin-induced antibacterial activity against Pseudomonas aeruginosa at 11 uM incubated for 16 to 20 hrs by BacTiter-Glo assay; type: ADME, organism-based; conditions: in vivo
Klebsiella pneumoniae [11] = assay: Effect on gentamycin-induced antibacterial activity against Klebsiella pneumoniae at 2.2 uM incubated for 16 to 20 hrs by BacTiter-Glo assay; type: ADME, organism-based; conditions: in vivo
[12] = Binding affinity to MET in CD-1 mouse cochlear outer hair cells measured at -84 mV membrane potential by patch clamp assay
How it was run: (§5)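 MET currents recorded from OHCs before and during extracellular superfusion of compound at 1, 3 and 10 μM, over membrane potentials from -164 to +96 mV. Currents normalized to the peak control current at +96 mV for each cell. Dose–response curves built at each membrane potential and fitted with eq 1 to give K_D and Hill coefficient.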

[13] = Cytotoxicity in CD-1 mouse cochlea assessed as induction of cell death in outer hair cell at 30 uM in presence of gentamicin after 48 hrs by confocal microscopic analysis; type: toxicity, tissue-based; how it was run: as §2
[14] = Binding affinity to MET in CD-1 mouse cochlear outer hair cells measured at +96 mV membrane potential by patch clamp assay; how it was run: as §5
Mus musculus [15] = species on record: Mus musculus; assay: Inhibition of MET in CD-1 mouse cochlear outer hair cells assessed as reduction in MET currents at 1 to 10 uM measured at -164 mV membrane potential by patch clamp assay; how it was run: as §5
Mus musculus [16] = species on record: Mus musculus; assay: Inhibition of MET in CD-1 mouse cochlea outer hair cells assessed as blockade of MET currents at 10 uM measured at -160 mV to +80 mV membrane potential by patch clamp assay relative to control
How it was run: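 OHC MET currents recorded before and during exposure to 10 μM compound. Fractional block taken as the current during exposure relative to the control current at each membrane potential.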

Danio rerio [17] = species on record: Danio rerio; assay: Otoprotective activity against neomycin-induced neuromast hair cell death in 4 days post fertilized AB zebrafish larvae assessed as increase in hair cell survival incubated for 1 hr by inverted microscopic method; type: functional, organism-based
[18] = Otoprotective activity against gentamicin-induced outer hair cell death in CD-1 mouse cochlea at 5 uM after 48 hrs by TRITC-phalloidin staining-based microscopic analysis relative to control; type: functional; how it was run: as §1
Mus musculus [19] = species on record: Mus musculus; assay: Inhibition of MET channel in CD-1 mouse outer hair bundles assessed as time constant of inward current decline at 3 uM at holding potential of […] by patch clamp assay; how it was run: as §4
[20] = Toxicity in 3 days post fertilized AB zebrafish larvae assessed as reduction in larvae survival at 100 uM incubated for 48 hrs; design: species or system Danio rerio; conditions: in vivo; how it was run: as §3
Mus musculus [21] = species on record: Mus musculus; assay: Inhibition of MET in CD-1 mouse cochlea outer hair cells assessed as reduction in MET currents at 1 to 10 uM measured at -150 mV to +100 mV membrane potential by patch clamp assay
[22] = Toxicity in 3 days post fertilized AB zebrafish larvae assessed as effect on blood circulation at 30 uM incubated for 48 hrs by inverted microscopic method; design: species or system Danio rerio; conditions: in vivo; how it was run: as §3
Mus musculus [23] = species on record: Mus musculus; assay: Otoprotective activity against gentamicin-induced outer hair cell death in CD-1 mouse cochlea at 10 uM after 48 hrs by TRITC-phalloidin staining-based microscopic analysis relative to control; type: functional; how it was run: as §1
[24] = Toxicity in 3 days post fertilized AB zebrafish larvae assessed as effect on blood circulation at 100 uM incubated for 48 hrs by inverted microscopic method; design: species or system Danio rerio; conditions: in vivo; how it was run: as §3
[25] = Cytotoxicity in CD-1 mouse cochlea assessed as disruption of hair bundle morphology in outer hair cell at 30 uM after 48 hrs by confocal microscopic analysis; type: toxicity, tissue-based; how it was run: as §2
[26] = Binding affinity to MET in CD-1 mouse cochlear outer hair cells measured at +16 mV membrane potential by patch clamp assay; how it was run: as §5
Klebsiella pneumoniae [27] = assay: Effect on gentamycin-induced antibacterial activity against Klebsiella pneumoniae at 11 uM incubated for 16 to 20 hrs by BacTiter-Glo assay; type: ADME, organism-based; conditions: in vivo
Staphylococcus aureus [28] = assay: Effect on gentamycin-induced antibacterial activity against Staphylococcus aureus at 11 uM incubated for 16 to 20 hrs by BacTiter-Glo assay; type: ADME, organism-based; conditions: in vivo
[29] = Binding affinity to MET in CD-1 mouse cochlear outer hair cells measured at -164 mV membrane potential by patch clamp assay; how it was run: as §5
Staphylococcus aureus [30] = assay: Effect on gentamycin-induced antibacterial activity against Staphylococcus aureus at 2.2 uM incubated for 16 to 20 hrs by BacTiter-Glo assay; type: ADME, organism-based; conditions: in vivo
Mus musculus [31] = species on record: Mus musculus; assay: Inhibition of MET in CD-1 mouse outer hair cells assessed as reduction in MET currents at 3 to 10 uM measured at -160 mV to +96 mV membrane potential by patch clamp assay
[32] = Solubility of the compound; type: physicochemical

With `COc1ccccc1OCCNCCCOc1cccc2[nH]c3ccccc3c12` the Activity (Mus musculus [1]) was “Active”, the Activity [2] was “Toxic” and the Activity [3] was “Toxic”. The Activity [4] was “Non-Toxic”, the EC50 (Danio rerio [5]) was 10800 nM and the TIME (Mus musculus [6]) was 2.75e-06 h. For the same compound, the Activity (Pseudomonas aeruginosa [7]) was “Non-Toxic”, the inhibition (Mus musculus [8]) was “Active” and the Activity [9] was “Non-Toxic”. For the same compound, the Activity (Pseudomonas aeruginosa [10]) was “Non-Toxic”, the Activity (Klebsiella pneumoniae [11]) was “Non-Toxic” and the Kd [12] was 2400 nM. For the same compound, the Activity [13] was “Non-Toxic”, the Kd [14] was 1700 nM and the inhibition (Mus musculus [15]) was “inactive”. For the same compound, the inhibition (Mus musculus [16]) was 100%, the EC50 (Danio rerio [17]) was 2080 nM and the Activity [18] was 88%. For the same compound, the TIME (Mus musculus [19]) was 1.67e-06 h, the Activity [20] was “Non-Toxic” and the inhibition (Mus musculus [21]) was “Active”. For the same compound, the Activity [22] was “Non-Toxic”, the Activity (Mus musculus [23]) was “Active” and the Activity [24] was “Non-Toxic”. For the same compound, the Activity [25] was “Toxic”, the Kd [26] was 1000 nM and the Activity (Klebsiella pneumoniae [27]) was “Non-Toxic”. For the same compound, the Activity (Staphylococcus aureus [28]) was “Non-Toxic”, the Kd [29] was 4600 nM and the Activity (Staphylococcus aureus [30]) was “Non-Toxic”.
With `COc1ccccc1OCCN(CCCOc1cccc2[nH]c3ccccc3c12)CCOc1ccccc1OC` the inhibition (Mus musculus [31]) was “inactive”, the Activity (Mus musculus [23]) was “inactive” and the solubility [32] was “Insoluble”.
